Published values pooled from the literature.
Target: NT-3 growth factor receptor (NTRK3, Homo sapiens, UniProt Q16288)

| SMILES | read-out | mode | technique | tested at | measurement | value |
| --- | --- | --- | --- | --- | --- | --- |
| Cc1ccc(Nc2nccc(N(C)c3ccc4c(C)n(C)nc4c3)n2)cc1S(N)(=O)=O | cell-free assay | – | – | 0.5 µM | remaining signal | 87.8% |
| CN(C)C(=O)Cn1cc(-c2nc([C@@](C)(c3ccc(-c4cnc(N)nc4)cc3)C3CC3)no2)cn1 | cell-free assay | – | competition with immobilised ligand | 1 µM | remaining binding | 92% |
| Cc1cc(NC(=O)c2cccc3cc(-c4cccc5[nH]nc(N)c45)ccc23)ccc1F | enzyme activity | inhibitor | – | 0.1 µM | activity vs control | 90% |
| Cc1c(C(=O)O)cc(-c2ccc(C3CCNCC3)cc2)c2ccc(-c3ccc(C(F)(F)F)cc3)cc12 | cell-free assay | – | competition with immobilised ligand | 1 µM | remaining binding | 100% |
| Cc1cnc(NC2CCOCC2)nc1-n1cnc(C(=O)NC(CN)c2cc(F)cc(Cl)c2)c1 (stereo not shown) | enzyme activity | inhibitor | radiometric | 1 µM | remaining activity | 93% |
| O=C(Nc1cnn(-c2csc(C(=O)NC3COC3)c2)c1)Nc1ccccc1Cl | enzyme activity | inhibitor | – | 5 µM | remaining activity | 64.3% |
| O=C(Nc1ccc(Cl)cc1)Nc1cccc(C(=O)Nc2ccc3[nH]ncc3c2)c1 | enzyme activity | inhibitor | FRET | 1 µM | inhibition | 15.4% |
| Clc1ccc(Nc2nnc(Cc3ccncc3)c3ccccc23)cc1 | cell-free assay | – | – | 0.5 µM | remaining signal | 92.7% |
| O=C(Nc1ccc(I)cc1)Nc1cccc(C(=O)Nc2ccc3[nH]ncc3c2)c1 | enzyme activity | inhibitor | FRET | 1 µM | inhibition | 14.6% |
| NS(=O)(=O)c1cc(NC(=O)Cc2ccccc2)ccc1Oc1cccc(Cl)c1 | cell-free assay | – | competition with immobilised ligand | 1 µM | remaining binding | 87% |
| O=C(Nc1cccc(C(=O)Nc2ccc3[nH]ncc3c2)c1)Nc1ccccc1F | enzyme activity | inhibitor | FRET | 1 µM | inhibition | 26.3% |
| CN(C)c1ncnc(-c2ccc3nc(Nc4cc(CN5CCN(C(=O)CC(F)(F)F)CC5)ccn4)[nH]c3c2)c1Cl | cell-free assay | – | competition with immobilised ligand | 1 µM | remaining binding | 61% |
| O=C(Nc1cccc(C(=O)Nc2ccc3[nH]ncc3c2)c1)Nc1ccccc1Cl | enzyme activity | inhibitor | FRET | 1 µM | inhibition | 27.4% |
| Cc1noc([C@H]2C[C@@H](c3ccc(C(F)(F)F)cc3)CN(C(=O)N3CCS(=O)(=O)C3)C2)n1 | cell-free assay | – | competition with immobilised ligand | 1 µM | remaining binding | 100% |
| COc1cc2ncnc(Nc3ccc(F)c(Cl)c3)c2cc1OCCCN1CCOCC1 | cell-free assay | – | – | 0.5 µM | remaining signal | 103% |
| Cc1c(NC(=O)c2cc(C(N)=O)nc3cc(F)ccc23)c(C(F)(F)F)nn1Cc1ccc(C(C)(C)C)cc1 | cell-free assay | – | competition with immobilised ligand | 1 µM | remaining binding | 100% |
| O=C(Nc1ccccc1)Nc1cccc(C(=O)Nc2ccc3[nH]ncc3c2)c1 | enzyme activity | inhibitor | FRET | 1 µM | inhibition | 12.7% |
| COc1cc2c(Nc3ccc(Br)cc3F)ncnc2cc1OCC1CCN(C)CC1 | cell-free assay | – | – | 0.5 µM | remaining signal | 72.2% |
| O=C(Nc1cnn(-c2csc(C(=O)NC3COC3)c2)c1)Nc1c(F)cccc1Cl | enzyme activity | inhibitor | – | 5 µM | remaining activity | 38.6% |
| C[C@@]1(Cc2ccc(C#N)cc2)C(=O)N(c2cc(Cl)cc(Cl)c2)c2ncc(C(=O)NC3(c4nc(C5CCC5)no4)CC3)n21 | cell-free assay | – | competition with immobilised ligand | 1 µM | remaining binding | 100% |
| O=C(Nc1ccc(C(F)(F)F)cc1)Nc1cccc(C(=O)Nc2ccc3[nH]nc(-c4ccccc4)c3c2)c1 | enzyme activity | inhibitor | FRET | 1 µM | inhibition | 12.9% |
| CC(C)(C)c1nc(-c2cccc(NS(=O)(=O)c3c(F)cccc3F)c2F)c(-c2ccnc(N)n2)s1 | enzyme activity | inhibitor | radiometric | 1 µM | remaining activity | 93% |
| COc1cc(Cl)c(C(=O)N[C@@H](CN[C@H]2CC[C@@H](N)CC2)Cc2ccc(C#N)cc2)cc1-c1ccc(CN[C@H](C)c2ccc(C)cc2)o1 | enzyme activity | inhibitor | – | 1 µM | remaining activity | 96% |
| O=C(Nc1cnn2ccc(N3CCC[C@@H]3c3cc(F)ccc3F)nc12)N1CC[C@H](O)C1 | enzyme activity | inhibitor | FRET | 1 µM | inhibition | 100% |
| CS(=O)(=O)NCC[C@H](NC(=O)c1cncc2c1cnn2-c1ccc(F)cc1)c1ccnc(S(C)(=O)=O)c1 | cell-free assay | – | competition with immobilised ligand | 1 µM | remaining binding | 100% |
